IDE cell activ – IDE (human) activation, cell-based | P14735 | AID 493087 | HEK cells, FAbeta-B cleavage, fluorescence polarization; 0% vehicle, 100% cell-free pure enzyme wells | activation, % at 5.96 µM | 340,000 tested, 0.073% active;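 active = activation above the mean of all tested compounds plus 3 SD, set per screening campaign, cut at about 17% in these data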
TPT1 inhibitor – inhibitors of Candida albicans tRNA 2'-phosphotransferase TPT1; inhibition, % at 5 µM; AID 1962; recombinant caTPT1, FP RNA substrate dephosphorylation; 300,000 tested, 0.81% active;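 active = inhibition above the mean of all tested compounds plus 3 SD, set per screening campaign, cut at about 24% in these data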;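 also: plate controls were DMSO alone for no effect and ferristatin control at 100 nM for full effect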
HNF4A DNA FP – change in binding of human HNF4 alpha to DNA. P41235. HNF4a-FITC DNA binding, fluorescence polarization, 1 h. activity change, % at 10 µM. 360,000 tested, 0.3% active. AID 1224865; in the data active = activity change above about 30%, passing the limit was not always enough
Target sequence (P41235 whole entry, looked up): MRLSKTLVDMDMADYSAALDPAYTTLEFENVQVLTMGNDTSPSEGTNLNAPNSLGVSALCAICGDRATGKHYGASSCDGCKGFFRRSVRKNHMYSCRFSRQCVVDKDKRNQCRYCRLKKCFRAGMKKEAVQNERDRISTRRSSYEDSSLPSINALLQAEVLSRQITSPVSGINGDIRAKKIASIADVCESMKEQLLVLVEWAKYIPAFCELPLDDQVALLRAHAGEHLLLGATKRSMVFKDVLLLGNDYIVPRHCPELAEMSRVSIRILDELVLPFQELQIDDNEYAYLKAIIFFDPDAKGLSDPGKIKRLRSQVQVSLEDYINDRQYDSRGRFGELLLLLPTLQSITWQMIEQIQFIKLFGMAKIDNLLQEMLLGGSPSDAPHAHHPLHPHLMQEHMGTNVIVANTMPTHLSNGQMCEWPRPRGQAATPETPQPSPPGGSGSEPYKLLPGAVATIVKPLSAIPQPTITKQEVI
IDE cell inh – cellular human IDE inhibition. AID 434962. P14735. inhibition, % at 5.59 µM. 320,000 tested, 0.41% active. HEK cells, FAbetaB cleavage, fluorescence polarization;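 active = percent inhibition above the average of all tested compounds plus 3 SD, set per screening campaign, cut at about 16% in these data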;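 also: IDE supplied by intact live HEK cells; FP after avidin binding of uncleaved biotin substrate so inhibition keeps polarization high; 0% = DMSO wells and 100% = 60 µM reference IDE inhibitor Ii1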
CSN deneddyl inh – blocks human CSN-mediated cullin deneddylation | Q92905 | Purified CSN, SCF-Nedd8-OG deneddylation, fluorescence polarization | inhibition, % at 12.5 µM | 360,000 tested, 0.38% active | AID 651999;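 active = pattern-corrected inhibition above about 35%, with an unprinted fluorescence ratio check between 0.5 and 1.5, limit read from the data, passing the limit was not always enough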;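 also: 0% = enzyme with substrate and 100% = substrate without enzyme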
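assay system = purified human Csn5 enzyme expressed in HEK293T cells | amount = 0.24 nM enzyme | buffer or medium = Tris/NaCl/DTT buffer, pH 7.5 | reagent = 10 nM SCFSkp2-Nedd8OG | compound = one concentration, 12.5 µM, 0.25% DMSO | times = 90 min reaction at room temperature | signal = FP | read-out basis = % inhibition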
Rpn11 inh – Rpn11 (human) deubiquitinase inhibition | O00487 | human 26S proteasome, Ub4-pepOG fluorescence polarization; 20S core pre-blocked with epoxomicin | AID 588493 | inhibition, % at 20 µM | 360,000 tested, 0.59% active;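 active = inhibition at 20 µM, scaled to each plate's controls, above about 33%, limit read from the data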
CSN deneddyl val – validation of inhibitors of human CSN-mediated cullin deneddylation; shares compounds with CSN deneddyl inh; Csn5 deneddylation of SCF-Nedd8OG, fluorescence polarization, 90 min; inhibition, % at 16.6 µM; 540 tested, 62% active; in the data active = inhibition above about 50%;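 also: 0% = DMSO with enzyme and 100% = no enzyme wells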
MMP2 cntr CSN – MMP-2 (human) inhibition, counter-screen for CSN hits. AID 720655. recombinant MMP-2, FRET substrate fluorescence, 60 min. inhibition, % at 16.6 µM. shares compounds with CSN deneddyl inh. 540 tested, 33% active;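 active = corrected plate-normalized z-score of 5 or more, or -5 or less, or inhibition of 15% or more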;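 also: plate controls were DMSO wells with enzyme for no effect and buffer wells lacking MMP-2 for full effect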
Thrombin cntr – counter-screen for CSN deneddylation inhibitors: bovine thrombin inhibition. bovine thrombin cleavage of Ub4-pepOG, fluorescence polarization. 540 tested, 49% active. shares compounds with CSN deneddyl inh. inhibition, % at 16.6 µM;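 active = inhibition at or above a set limit, with a fluorescence interference ratio between 0.5 and a set maximum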
Starred values were filed as active, the others as inactive; . = no result shown. Most compounds without a hit are left out; they make up all but 1.7% or so of the library.

SMILES	IDE cell activ	TPT1 inhibitor	HNF4A DNA FP	IDE cell inh	CSN deneddyl inh	Rpn11 inh	CSN deneddyl val	MMP2 cntr CSN	Thrombin cntr
COc1ccc(N=Cc2c(O)n(CC3CCCO3)c(=O)[nH]c2=O)cc1 (stereo unspecified)	-1	1	-2	0	0	37	.	.	.
CCCCn1c(NS(=O)(=O)c2ccccc2)c(C(=O)OCC)c2nc3ccccc3nc21	-7	2	1	11	63*	8	103*	7	-32
COc1ccc(-n2c(O)c(C=NCCCn3ccnc3)c(=O)[nH]c2=O)cc1	7	-2	-3	1	5	-4	.	.	.
CN1/C(=C\C=C2C(=O)NC(=S)NC2=O)C(C)(C)c2ccccc21	-204	.	60	.	-105	7	.	.	.
O=c1c2ccccc2nc(/C=C/c2ccc([N+](=O)[O-])o2)n1-c1ccc(O)cc1	.	.	177	.	50*	.	65*	-1	46*
O=[N+]([O-])c1[nH]cnc1Br	3	.	4	.	0	-2	.	.	.
Cc1cc(N(CCCl)CCCl)ccc1C=Cc1ccncn1	-26	.	67*	.	41*	.	53*	-23	37*

From PubChem BioAssay
